In ChEMBL document CHEMBL4477178, “Biflorin, Isolated from the Flower Buds of Syzygium aromaticum L., Suppresses LPS-Induced Inflammatory Mediators via STAT1 Inactivation in Macrophages and Protects Mice from Endotoxin Shock” (J Nat Prod, 2016):
Active and inactive are the calls of the source. The rule behind the calls is not given here.

Key:
RAW264.7 [1] = assay: Antiinflammatory activity in mouse RAW264.7 cells assessed as downregulation of LPS-induced TNF-alpha expression at 60 uM preincubated for 1 hr followed by LPS challenge for 6 to 12 hrs by luciferase reporter gene assay; type: functional, cell-based
Method in brief: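 RAW 264.7 transiently cotransfected with promoter-luciferase construct (pGL3-iNOS, pGL3-COX-2 or pTNF-α-luc) plus phRL-TK internal control; 6 h after transfection pretreated 1 h with 60 μM, then LPS 10 ng/mL for 6 or 12 h. Cells washed in cold PBS, lysed, luciferase read. Mean ± SD, three independent experiments.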

[2] = target: Signal transducer and activator of transcription 3 (Mus musculus) (UniProt P42227); assay: Inhibition of LPS-induced STAT3 phosphorylation at Y705 in mouse RAW264.7 cells at 15 to 60 uM preincubated for 1 hr followed by LPS challenge for 120 mins by Western blot analysis; type: cell-based
Signal transducer and activator of transcription 3 (Mus musculus), sequence (P42227 whole entry): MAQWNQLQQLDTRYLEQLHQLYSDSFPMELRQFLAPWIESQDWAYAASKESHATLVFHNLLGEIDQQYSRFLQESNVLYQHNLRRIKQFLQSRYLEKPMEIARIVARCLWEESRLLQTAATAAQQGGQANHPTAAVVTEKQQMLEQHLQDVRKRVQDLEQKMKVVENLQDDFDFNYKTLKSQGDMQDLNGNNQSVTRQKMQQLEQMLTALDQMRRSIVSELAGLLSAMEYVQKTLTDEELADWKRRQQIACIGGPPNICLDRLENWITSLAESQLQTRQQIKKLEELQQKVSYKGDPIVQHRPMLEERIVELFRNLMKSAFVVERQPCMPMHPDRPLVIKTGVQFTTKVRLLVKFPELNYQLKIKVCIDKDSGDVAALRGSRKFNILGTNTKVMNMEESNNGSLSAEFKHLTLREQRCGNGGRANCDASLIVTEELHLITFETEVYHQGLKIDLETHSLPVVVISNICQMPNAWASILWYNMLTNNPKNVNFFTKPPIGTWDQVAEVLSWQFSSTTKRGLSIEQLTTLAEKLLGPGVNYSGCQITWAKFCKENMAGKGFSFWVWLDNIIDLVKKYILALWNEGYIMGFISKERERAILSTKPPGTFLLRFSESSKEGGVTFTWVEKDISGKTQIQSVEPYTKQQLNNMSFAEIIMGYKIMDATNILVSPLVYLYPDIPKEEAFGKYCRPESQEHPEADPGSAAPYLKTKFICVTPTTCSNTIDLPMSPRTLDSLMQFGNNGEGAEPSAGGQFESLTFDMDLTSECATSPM
Method in brief: (§1)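 RAW 264.7 pretreated 1 h at 15, 30 or 60 μM, then LPS 10 ng/mL: 120 min for p-STAT1 Y701, 15 min for p-STAT1 S727, 120 min for p-STAT3 Y705. Western blot with phospho-specific and total STAT1/STAT3 antibodies, β-actin control; three independent experiments.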

[3] = target: T1, Signal transducer and activator of transcription 1 (Mus musculus) (UniProt P42225); assay: Inhibition of LPS-induced STAT1 phosphorylation at S727 in mouse RAW264.7 cells at 15 to 60 uM preincubated for 1 hr followed by LPS challenge for 15 mins by Western blot analysis; type: cell-based; method in brief: as §1
T1 sequence (whole entry): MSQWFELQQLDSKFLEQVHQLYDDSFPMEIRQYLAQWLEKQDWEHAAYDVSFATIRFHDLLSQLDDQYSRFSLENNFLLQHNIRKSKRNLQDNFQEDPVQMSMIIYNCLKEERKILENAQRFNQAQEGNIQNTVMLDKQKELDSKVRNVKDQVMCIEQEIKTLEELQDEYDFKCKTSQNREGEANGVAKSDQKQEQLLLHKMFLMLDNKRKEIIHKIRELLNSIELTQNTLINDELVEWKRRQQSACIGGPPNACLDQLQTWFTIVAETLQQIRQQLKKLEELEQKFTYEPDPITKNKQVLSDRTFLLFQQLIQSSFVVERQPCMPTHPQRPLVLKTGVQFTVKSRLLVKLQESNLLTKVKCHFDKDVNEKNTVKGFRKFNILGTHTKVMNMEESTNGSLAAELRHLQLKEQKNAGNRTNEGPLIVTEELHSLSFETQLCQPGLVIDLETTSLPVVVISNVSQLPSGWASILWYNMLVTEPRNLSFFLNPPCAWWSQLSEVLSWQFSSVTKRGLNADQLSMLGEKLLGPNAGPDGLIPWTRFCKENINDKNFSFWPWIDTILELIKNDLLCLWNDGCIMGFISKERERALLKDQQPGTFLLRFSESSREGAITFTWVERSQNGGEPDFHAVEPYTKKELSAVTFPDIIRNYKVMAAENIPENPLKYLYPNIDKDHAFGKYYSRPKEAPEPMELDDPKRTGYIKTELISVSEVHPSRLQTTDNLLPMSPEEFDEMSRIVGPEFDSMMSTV

[4] = target: T1, Signal transducer and activator of transcription 1 (Mus musculus); assay: Inhibition of LPS-induced STAT1 phosphorylation at Y701 in mouse RAW264.7 cells at 15 to 60 uM preincubated for 1 hr followed by LPS challenge for 120 mins by Western blot analysis; type: cell-based; method in brief: as §1
RAW264.7 [5] = assay: Antiinflammatory activity in mouse RAW264.7 cells assessed as inhibition of LPS-induced TNF-alpha mRNA expression at 60 uM after 2 to 12 hrs by qRT-PCR method; type: functional, cell-based
Method in brief: (§2)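 RAW 264.7 stimulated with LPS 10 ng/mL with or without 60 μM for 2, 4, 6 and 12 h. Total RNA (1 μg) reverse-transcribed with MuLV RT and random primer; SYBR green real-time qPCR with gene-specific primers, triplicate Ct normalized to β-actin. Mean ± SD, three independent experiments.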

RAW264.7 [6] = assay: Antiinflammatory activity in mouse RAW264.7 cells assessed as inhibition of LPS-induced COX-2 mRNA expression at 60 uM after 2 to 12 hrs by qRT-PCR method; type: functional, cell-based; method in brief: as §2
[7] = target: Transcription factor Jun (Mus musculus) (UniProt P05627); assay: Inhibition of LPS-induced AP-1 activity in mouse RAW264.7 cells at 15 to 60 uM preincubated for 1 hr followed by LPS challenge for 12 hrs by luciferase reporter gene assay; type: cell-based
Transcription factor Jun (Mus musculus), sequence (P05627 whole entry): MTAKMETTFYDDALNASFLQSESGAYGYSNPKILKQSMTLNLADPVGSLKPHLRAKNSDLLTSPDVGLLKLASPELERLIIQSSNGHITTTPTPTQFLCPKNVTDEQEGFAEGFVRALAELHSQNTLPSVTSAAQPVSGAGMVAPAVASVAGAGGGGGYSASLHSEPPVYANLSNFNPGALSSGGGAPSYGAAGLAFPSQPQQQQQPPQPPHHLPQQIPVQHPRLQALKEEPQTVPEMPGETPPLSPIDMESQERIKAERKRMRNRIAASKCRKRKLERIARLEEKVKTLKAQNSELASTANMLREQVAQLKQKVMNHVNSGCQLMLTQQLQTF

Peritoneal macrophage = assay: Antiinflammatory activity in C57BL/6 mouse peritoneal macrophages assessed as inhibition of LPS-induced nitric oxide production at 60 uM preincubated for 1 hr followed by LPS challenge for 48 hrs by Griess assay; type: functional; details: C57BL/6, Peritoneal macrophage
Method in brief: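 Thioglycolate-elicited C57BL/6 mouse peritoneal macrophages, plated at 5 × 10^5 cells/mL and incubated overnight. Compound given at 15, 30 or 60 μM for 1 h, then LPS 10 μg/mL. Medium mixed 1:1 with Griess reagent for 10 min at room temperature, absorbance read at 540 nm, nitrite quantified against a NaNO2 standard. L-NIL 20 μM as positive control; three independent experiments.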

[8] = target: Signal transducer and activator of transcription 3 (Mus musculus) (UniProt P42227); assay: Inhibition of LPS-induced STAT3 phosphorylation at Y705 in C57BL/6 mouse peritoneal macrophages at 15 to 60 uM preincubated for 1 hr followed by LPS challenge for 60 mins by Western blot analysis
Method in brief: (§3)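 Thioglycolate-elicited C57BL/6 peritoneal macrophages pretreated 1 h at 15, 30 or 60 μM, then LPS 10 μg/mL: 120 min for p-STAT1 Y701, 30 min for p-STAT1 S727, 60 min for p-STAT3 Y705. Western blot with phospho-specific and total STAT antibodies, β-actin control; three independent experiments.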

[9] = Cytotoxicity against C57BL/6 mouse peritoneal macrophages assessed as cell viability at 60 uM after 24 hrs by MTT assay; type: cell-based, Peritoneal macrophage; details: read-out: Activity
Method in brief: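 Peritoneal macrophages from thioglycolate-elicited C57BL/6 male mice (harvested by lavage after 4 days, cultured in DMEM/10% FBS) exposed 24 h up to 60 μM; viability by MTT assay.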

[10] = target: T1, Signal transducer and activator of transcription 1 (Mus musculus); assay: Inhibition of LPS-induced STAT1 phosphorylation at S727 in C57BL/6 mouse peritoneal macrophages at 15 to 60 uM preincubated for 1 hr followed by LPS challenge for 30 mins by Western blot analysis; method in brief: as §3
RAW264.7 [11] = assay: Antiinflammatory activity in mouse RAW264.7 cell lysate assessed as inhibition of LPS-induced iNOS expression preincubated for 1 hr followed by LPS challenge for 24 hrs by Western blot analysis; type: functional, cell-based
Method in brief: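 RAW 264.7 (DMEM, 10% FBS, 37 °C, 5% CO2) pretreated 1 h at 15, 30 or 60 μM, then LPS 10 ng/mL for 24 h. Lysates run on 10–12% SDS-PAGE, blotted to PVDF, probed with iNOS or COX-2 antibody (1:1000, overnight 4 °C), HRP secondary, ECL; densitometry vs β-actin. Mean ± SD of three independent experiments.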

For `Cc1cc(=O)c2c(O)c([C@@H]3O[C@H](CO)[C@@H](O)[C@H](O)[C@H]3O)c(O)cc2o1` [BIFLORIN], the Activity (RAW264.7 [1]) was “Active”, the inhibition [2] was “Active” and the inhibition [3] was “Active”. The inhibition [4] was “Active”, the inhibition (RAW264.7 [5]) was “Active” and the inhibition (RAW264.7 [6]) was “Active”. The inhibition [7] was “inactive”, the inhibition at 60 µM (Peritoneal macrophage) was 55.9% and the inhibition [8] was “Active”. The viability at 24 h, 60 µM [9] was 90.4%, the inhibition [10] was “Active” and the inhibition (RAW264.7 [11]) was “Dose-dependent effect”.
